In test [1] the target is T1, Thymidylate synthase (Homo sapiens, UniProt P04818). Kind of test: The rate constant in Acetonitrile and buffered aqueous acetonitrile solution, at 30 degrees C and pH 6.8.
Target sequence in this assay (P04818 2-313 limits assumed): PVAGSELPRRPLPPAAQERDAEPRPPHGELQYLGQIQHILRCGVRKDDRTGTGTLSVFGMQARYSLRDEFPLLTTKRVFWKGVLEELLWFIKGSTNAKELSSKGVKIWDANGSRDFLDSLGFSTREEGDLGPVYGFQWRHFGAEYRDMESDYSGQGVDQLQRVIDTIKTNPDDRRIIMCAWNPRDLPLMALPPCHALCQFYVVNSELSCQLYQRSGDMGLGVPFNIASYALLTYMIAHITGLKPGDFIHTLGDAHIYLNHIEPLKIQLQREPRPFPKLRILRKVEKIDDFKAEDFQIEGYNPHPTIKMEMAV
Test [2] addresses T1, Thymidylate synthase. Kind of test: The rate constant in Acetonitrile and buffered aqueous acetonitrile solution, at 25 degrees Celsius and pH 7.4.
Target sequence in this assay (P04818 2-313 limits assumed): as above
Test [3] has as its target T1, Thymidylate synthase. Nature of the test: The rate constant in 70% ethanol.
Target sequence in this assay (P04818 2-313 limits assumed): as above
In test [4] the target is T1, Thymidylate synthase. Kind of test: The rate constant in Acetonitrile and buffered aqueous acetonitrile solution, at 30 degrees Celsius and pH 8.1.
Target sequence in this assay (P04818 2-313 limits assumed): as above
In test [5] the target is T1, Thymidylate synthase. Kind of test: The rate constant with methyl mercaptoacetate in Acetonitrile and buffered aqueous acetonitrile solution at concentration of 0.0077 M. The essentials:
(§1)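 Quinone nucleoside reacted with excess methyl mercaptoacetate in deoxygenated acetonitrile at […]. Water content was varied by adding known amounts of water to acetonitrile dried over 3-Å sieves. Initial quinone was 7.4×10^-5 to 1.6×10^-4 M, and thiol was varied. Pseudo-first-order kobsd was measured, and k2 came from log kobsd = log k2 + n log[thiol].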
Target sequence in this assay (P04818 2-313 limits assumed): as above

In test [6] the target is T1, Thymidylate synthase. Nature of the test: The observed rate constant with methyl mercaptoacetate in Acetonitrile and buffered aqueous acetonitrile solution at 1.6 x 10e-4 M concentration of 0.0036 M. The essentials: as §1
Target sequence in this assay (P04818 2-313 limits assumed): as above
Test [7] addresses T1, Thymidylate synthase. Kind of test: The observed rate constant with methyl mercaptoacetate in Acetonitrile and buffered aqueous acetonitrile solution at 1.6 x 10e-4 M concentration of 0.0061 M. The essentials: as §1
For test [8], the target named is T1, Thymidylate synthase. Nature of the test: The rate constant with methyl mercaptoacetate in Acetonitrile and buffered aqueous acetonitrile solution at concentration of 0.0039 M. The method, boiled down: as §1
Test [9] addresses T1, Thymidylate synthase. Nature of the test: The observed rate constant with methyl mercaptoacetate in Acetonitrile and buffered aqueous acetonitrile solution at 1.6 x 10e-4 M concentration of 0.012 M. The essentials: as §1
In test [10] the target is T1, Thymidylate synthase. Nature of the test: The observed rate constant with methyl mercaptoacetate in Acetonitrile and buffered aqueous acetonitrile solution at 7.4 x 10e-5 M concentration of 0.00098 M. The essentials: as §1
For test [11], the target named is T1, Thymidylate synthase. Nature of the test: The observed rate constant with methyl mercaptoacetate in Acetonitrile and buffered aqueous acetonitrile solution at 9.7 x 10e-5 M concentration of 0.0029 M. The essentials:
as §1

The target of test [12] is T1, Thymidylate synthase. Kind of test: The observed rate constant with methyl mercaptoacetate in Acetonitrile and buffered aqueous acetonitrile solution at 1.4 x 10e-4 M concentration of 0.0077. The essentials: as §1
Test [13] has as its target T1, Thymidylate synthase. Kind of test: The rate constant with methyl mercaptoacetate in Acetonitrile and buffered aqueous acetonitrile solution at concentration of 0.00096 M. The method, boiled down: as §1
Test [14] has as its target T1, Thymidylate synthase. Kind of test: The observed rate constant with methyl mercaptoacetate in Acetonitrile and buffered aqueous acetonitrile solution at 1.4 x 10e-4 M concentration of 0.0020. The method, boiled down: as §1
Test [15] addresses T1, Thymidylate synthase. Nature of the test: The observed rate constant with methyl mercaptoacetate in Acetonitrile and buffered aqueous acetonitrile solution at 7.4 x 10e-5 M concentration of 0.0039 M. The method, boiled down:
as §1

Test [16] deals with T1, Thymidylate synthase. Nature of the test: The observed rate constant with methyl mercaptoacetate in Acetonitrile and buffered aqueous acetonitrile solution at 1.6 x 10e-4 M concentration of 0.0015 M. The method, boiled down: as §1
Test [17] addresses T1, Thymidylate synthase. Kind of test: The observed rate constant with methyl mercaptoacetate in Acetonitrile and buffered aqueous acetonitrile solution at 9.7 x 10e-5 M concentration of 0.0096 M. The method, boiled down:
as §1

The target of test [18] is T1, Thymidylate synthase. Kind of test: The observed rate constant with methyl mercaptoacetate in Acetonitrile and buffered aqueous acetonitrile solution at 9.7 x 10e-5 M concentration of 0.0048 M. The essentials:
as §1

Test [19] has as its target T1, Thymidylate synthase. Kind of test: The rate constant with methyl mercaptoacetate in Acetonitrile and buffered aqueous acetonitrile solution at concentration of 0.012 M. The essentials: as §1
Test [20] has as its target T1, Thymidylate synthase. Nature of the test: The observed rate constant with methyl mercaptoacetate in Acetonitrile and buffered aqueous acetonitrile solution at 1.6 x 10e-4 M concentration of 0.0026 M. The essentials:
as §1

In test [21] the target is T1, Thymidylate synthase. Kind of test: The observed rate constant with methyl mercaptoacetate in Acetonitrile and buffered aqueous acetonitrile solution at 7.4 x 10e-5 M concentration of 0.0019 M. The method, boiled down: as §1
Test [22] has as its target T1, Thymidylate synthase. Kind of test: The observed rate constant with methyl mercaptoacetate in Acetonitrile and buffered aqueous acetonitrile solution at 1.4 x 10e-4 M concentration of 0.0039. The essentials:
as §1

The target in test [23] is T1, Thymidylate synthase. Nature of the test: The observed rate constant with methyl mercaptoacetate in Acetonitrile and buffered aqueous acetonitrile solution at 9.7 x 10e-5 M concentration of 0.00096 M. The essentials: as §1
Test [24] has as its target T1, Thymidylate synthase. Kind of test: The rate constant in 75% aqueous Acetonotrileas methyl mercaptoacetate as reagent.
The target of test [25] is T1, Thymidylate synthase. Nature of the test: The rate constant in 75% aqueous Acetonitrile […] as reagent.
Test [26] addresses T1, Thymidylate synthase. Nature of the test: Binding affinity against thymidylate synthase. The method, boiled down: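 Thymidylate synthase was inactivated at pH 6.8 and 30 °C, and time-dependent loss of activity was followed. Observed inactivation rate constants, including runs with substrate present (substrate protection), were fitted to 1/kobsd = [Ki[S]/(Km[I]) + Ki/kinact](1/[I]) + 1/kinact to give Ki and kinact. The second-order constant was taken as kinact/Ki.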
Target sequence in this assay (P04818 whole entry): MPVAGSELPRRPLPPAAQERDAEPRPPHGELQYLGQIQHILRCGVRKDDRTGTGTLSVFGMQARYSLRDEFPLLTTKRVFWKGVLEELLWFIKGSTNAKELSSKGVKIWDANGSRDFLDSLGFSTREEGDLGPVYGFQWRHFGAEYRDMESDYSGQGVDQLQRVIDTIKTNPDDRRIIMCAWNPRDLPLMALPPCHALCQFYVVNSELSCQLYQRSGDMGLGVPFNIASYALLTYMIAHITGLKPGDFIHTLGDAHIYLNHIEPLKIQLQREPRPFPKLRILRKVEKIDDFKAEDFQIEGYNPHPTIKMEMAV

For test [27], the target named is T1, Thymidylate synthase.

Results on eight compounds are retold here after ChEMBL document CHEMBL1123535, “Thiol addition to quinones: model reactions for the inactivation of thymidylate synthase by 5-p-benzoquinonyl-2'-deoxyuridine 5'-phosphate” (J Med Chem, 1986).

`O=c1ccn([C@H]2C[C@H](O)[C@@H](COP(=O)(O)O)O2)c(=O)[nH]1` returned a k2 in test [1] above 760000 M⁻¹ s⁻¹.
As to `CC1C=CC(=O)O1` (centres undefined), the k2 in [2] is 0.037 M⁻¹ s⁻¹.
`CC1=CC(=O)c2ccccc2C1=O`: in test [3], the k2 amounted to 0.14 M⁻¹ s⁻¹.
In test [1], `O=C1C=CC(=O)C(c2ccccc2)=C1` gave a k2 of 2600 M⁻¹ s⁻¹.
In turn, `C=CC(=O)OC` registered a k2 in [4] of 0.11 M⁻¹ s⁻¹.
With `CC(=O)OC[C@H]1O[C@@H](n2cc(C3=CC(=O)C=CC3=O)c(=O)[nH]c2=O)C[C@@H]1OC(C)=O`, the k2 in [5] is 2.3 M⁻¹ s⁻¹; in test [8] it was 4.7 M⁻¹ s⁻¹; in test [13], 0.53 M⁻¹ s⁻¹; in test [19], 1.7 M⁻¹ s⁻¹. Moreover, the k obs is 0.00518 s⁻¹ in test [6]; 0.00952 s⁻¹ in test [7]; 0.0197 s⁻¹ in test [9]; 0.00384 s⁻¹ in [10]; 0.00154 s⁻¹ in test [11]; 0.0167 s⁻¹ in [12]. The k obs stood at 0.00434 s⁻¹ in test [14]; 0.0184 s⁻¹ in test [15]; 0.00184 s⁻¹ in test [16]; 0.00501 s⁻¹ in test [17]; 0.0025 s⁻¹ in [18]; 0.00334 s⁻¹ in test [20]. Besides, the k obs stood at 0.00919 s⁻¹ in test [21], 0.00969 s⁻¹ in test [22] and 0.000434 s⁻¹ in [23].
As to `O=C1C=CC(=O)C(c2cn([C@H]3C[C@H](O)[C@@H](CO)O3)c(=O)[nH]c2=O)=C1`, the k2 in test [24] was above 1000 M⁻¹ s⁻¹; in test [25], 5 M⁻¹ s⁻¹.
`O=C1C=CC(=O)C(c2cn([C@H]3C[C@H](O)[C@@H](COP(=O)(O)O)O3)c(=O)[nH]c2=O)=C1`: the Ki (in general, the dissociation constant of the complex between target and ligand, obtained from inhibition or displacement) in test [26] was found to be 2000 nM. This compound also had a k2 in test [1] of 32000 M⁻¹ s⁻¹. The compound further came in with a k cat in [27] of 0.065 s⁻¹.
